Measurements reported in ChEMBL document CHEMBL1123708, “Resolved cis- and trans-2-amino-5-methoxy-1-methyltetralins: central dopamine receptor agonists and antagonists” (1987).
The source made the active and inactive calls. The calls are words filed in the database; no cut-off is given here.

Legend:
Rattus norvegicus [1] = experiment: In vivo DOPA accumulation in non pre-treated rat limbic system following s.c. administration.; type: functional; conditions: sc
Procedure, shortened: (§1)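 Rats without pretreatment received test drug sc 65 min and NSD 1015 (100 mg/kg ip) 30 min before death, with saline controls. DOPA was measured in limbic or striatal tissue. Dose for half-maximal change was estimated from 4-5-dose curves (n = 3-5), maximal level as % of control.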

Rattus norvegicus [2] = experiment: Change in rectal temperature induced by DiPr-5,6-ADTN at a dose of 13 umol/kg of compound by subcutaneous administration; type: functional
Procedure, shortened: (§2)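 Rats received DiPr-5,6-ADTN (0.25 μmol/kg sc) 100 min and test compound sc 40 min before death. Rectal temperature change (°C) was recorded between 60 and 100 min after DiPr-5,6-ADTN. Values are mean ± SEM, n = 4, with Student's t test vs DiPr-5,6-ADTN alone.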

Rattus norvegicus [3] = experiment: Locomotory activity was determined in non pretreated rats at a dose of 52 umol/kg by subcutaneous administration; type: functional
Procedure, shortened: (§3)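 Untreated rats received test drug sc 5 min before a 30-min session in photocell motility meters, with accumulated counts recorded. Activity is expressed as percent of saline controls, mean ± SEM, n = 3-5. Gross behaviour was observed through a semitransparent mirror. Differences from saline controls were assessed by Student's t test.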

Rattus norvegicus [4] = experiment: Locomotory activity was determined in non pretreated rats at a dose of 3.2 umol/kg by subcutaneous administration; type: functional; procedure, shortened: as §3
Rattus norvegicus [5] = experiment: In vivo DOPA accumulation in non pre-treated rat striatal system following s.c. administration.; type: functional; conditions: sc; procedure, shortened: as §1
Rattus norvegicus [6] = experiment: Induced locomotor stimulation in non pre-treated rats by 13 umol/kg s.c. administration.; type: functional
[7] = biological target: T1, Dopamine receptor (Rattus norvegicus) (UniProt P25115+P19020+P30729+P18901+P61169); experiment: In vivo displacement of DiPr-5,6-ADTN from Dopamine receptors in rat striatum; type: organism-based
Rattus norvegicus [8] = experiment: Induced locomotor stimulation in non pre-treated rats by 52 umol/kg s.c. administration.; type: functional
[9] = biological target: T1, Dopamine receptor (Rattus norvegicus); experiment: Ability to displace the Dopamine receptor agonist DiPr-5,6-ADTN from rat striatal binding sites in vivo at a dose of 13 uM/kg by subcutaneous administration; type: organism-based
Rattus norvegicus [10] = experiment: In vivo DOPA accumulation in reserpine pretreated rat limbic system by subcutaneous administration; I denotes inactive; type: functional, organism-based
Procedure, shortened: (§4)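 Rats received reserpine (5 mg/kg sc) 18 h, test drug sc 60 min and NSD 1015 (100 mg/kg ip) 30 min before death, with saline controls. Limbic or striatal DOPA was measured. Dose for half-maximal decrease was estimated from 4-7-dose curves (n = 3-5), minimal level as % of control.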

Rattus norvegicus [11] = experiment: Locomotory activity was determined in reserpine pretreated rats at a dose of 52 umol/kg by subcutaneous administration. Value is the accumulation counts/30 min; type: functional
Procedure, shortened: (§5)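 Rats were given reserpine 5 mg/kg sc 18 h beforehand, then test drug sc immediately before the activity session. Motor activity was recorded by photocells in motility meters as accumulated counts over 30 min, mean ± SEM, n = 3-4. Gross behaviour was watched for signs of stimulation. Reserpine-only controls were included.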

Rattus norvegicus [12] = experiment: In vivo DOPA accumulation in reserpine pretreated rat striatum system by subcutaneous administration; I denotes inactive; type: functional, organism-based; procedure, shortened: as §4
Rattus norvegicus [13] = experiment: In vivo DOPA accumulation in non pretreated rat striatum system by subcutaneous administration; I denotes inactive; type: functional, organism-based; procedure, shortened: as §1
Rattus norvegicus [14] = experiment: In vivo DOPA accumulation in non pretreated rat limbic system by subcutaneous administration; I denotes inactive; type: functional, organism-based; procedure, shortened: as §1
Rattus norvegicus [15] = experiment: ((+)-UH-232) induced locomotor stimulation was determined in non pretreated rats at a dose of 52 umol/kg by subcutaneous administration; type: functional
Rattus norvegicus [16] = experiment: Change in rectal temperature induced by DiPr-5,6-ADTN at a dose of 52 umol/kg of compound by subcutaneous administration; type: functional; procedure, shortened: as §2
[17] = biological target: T1, Dopamine receptor (Rattus norvegicus); experiment: Ability to displace the Dopamine receptor agonist DiPr-5,6-ADTN from rat striatal binding sites in vivo at a dose of 52 umol/kg by subcutaneous administration; type: organism-based
[18] = biological target: T1, Dopamine receptor (Rattus norvegicus); experiment: Ability to displace the Dopamine receptor agonist DiPr-5,6-ADTN from rat striatal binding sites in vivo at a dose of 10 uM/kg by subcutaneous administration; type: organism-based
[19] = biological target: T1, Dopamine receptor (Rattus norvegicus); experiment: Ability to displace the Dopamine receptor agonist DiPr-5,6-ADTN from rat striatal binding sites in vivo at a dose of 40 uM/kg by subcutaneous administration; type: organism-based
Rattus norvegicus [20] = experiment: Change in rectal temperature induced by DiPr-5,6-ADTN at a dose of 10 umol/kg of compound by subcutaneous administration; type: functional; procedure, shortened: as §2
Rattus norvegicus [21] = experiment: Change in rectal temperature induced by DiPr-5,6-ADTN at a dose of 40 umol/kg of compound by subcutaneous administration; type: functional; procedure, shortened: as §2
Rattus norvegicus [22] = experiment: In vivo DOPA accumulation in reserpine pretreated rat striatum system by subcutaneous administration; type: functional; procedure, shortened: as §4
Rattus norvegicus [23] = experiment: Locomotory activity was determined in non pretreated rats at a dose of 52 umol/kg by subcutaneous administration; I denotes inactive; type: functional; procedure, shortened: as §3
Rattus norvegicus [24] = experiment: In vivo DOPA accumulation in non pretreated rat striatum system by subcutaneous administration; denotes inactive; type: functional, organism-based; procedure, shortened: as §1
Rattus norvegicus [25] = experiment: In vivo DOPA accumulation in reserpine pretreated rat limbic system by subcutaneous administration; type: functional; conditions: sc; procedure, shortened: as §4
Rattus norvegicus [26] = experiment: Locomotory activity was determined in reserpine pretreated rats at a dose of 204 umol/kg by subcutaneous administration. Value is the accumulation counts/30 min; type: functional; procedure, shortened: as §5
[27] = biological target: T1, Dopamine receptor (Rattus norvegicus); experiment: Ability to displace the Dopamine receptor agonist DiPr-5,6-ADTN from rat striatal binding sites in vivo at a dose of 52 uM/kg by subcutaneous administration; type: organism-based
Rattus norvegicus [28] = experiment: Induced locomotor stimulation was determined in non pretreated rats at a dose of 52 uM/kg by subcutaneous administration; type: functional; procedure, shortened: as §3
Rattus norvegicus [29] = experiment: In vivo DOPA accumulation in non pretreated rat limbic system by subcutaneous administration;. indicates 40-50% increase in limbic system after 52 umol/kg (sc); type: functional, organism-based; procedure, shortened: as §1
Rattus norvegicus [30] = experiment: In vivo DOPA accumulation in non pretreated rat striatum system by subcutaneous administration.; hr indicates 40-50% increase in limbic system after 52 umol/kg (sc); type: functional, organism-based; procedure, shortened: as §1
Rattus norvegicus [31] = experiment: In vivo DOPA accumulation in reserpine pretreated rat striatum system by subcutaneous administration; denotes inactive; type: functional, organism-based; procedure, shortened: as §4
Rattus norvegicus [32] = experiment: In vivo % increase in DOPA accumulation in non pretreated rat striatum system after 52 umol/kg (sc); I denotes inactive; type: functional, organism-based
Rattus norvegicus [33] = experiment: In vivo % increase in DOPA accumulation in non pretreated rat limbic system after 52 umol/kg (sc); I denotes inactive; type: functional, organism-based
Rattus norvegicus [34] = experiment: In vivo DOPA accumulation in non pretreated rat striatum system by subcutaneous administration; indicates 40-80% increase in limbic system after 52 umol/kg (sc); type: functional, organism-based; procedure, shortened: as §1
Rattus norvegicus [35] = experiment: In vivo DOPA accumulation in non pretreated rat limbic system by subcutaneous administration; indicates 40-80% increase in limbic system after 52 umol/kg (sc); type: functional, organism-based; procedure, shortened: as §1

SMILES	ED50 (Rattus norvegicus [1]) [µmol/kg]	Activity (Rattus norvegicus [4]) [%]	ED50 (Rattus norvegicus [5]) [µmol/kg]	Activity (Rattus norvegicus [6]) [%]	Binding [7] [%]	Body temp change (Rattus norvegicus [2]) [°C]	Activity (Rattus norvegicus [8]) [%]	also measured
CCCCN[C@@H]1CCc2c(OC)cccc2[C@@H]1C	18	113	20	82	76			Temperature (Rattus norvegicus [2]): -0.25 °C; Activity (Rattus norvegicus [3]): 135%
CCN(CC)[C@@H]1CCc2c(O)cccc2[C@@H]1C	13	113	6.5	63	49	0.2	19	
CCCCN(CCCC)[C@H]1CCc2c(O)cccc2[C@H]1C				87		-0.7		Binding [9]: 124%; ED50 (Rattus norvegicus [10]): inactive; Activity (Rattus norvegicus [11]): 6 counts/30 min; ED50 (Rattus norvegicus [12]): inactive
CCCN(CCC)[C@@H]1CCc2c(O)cccc2[C@H]1C							97	ED50 (Rattus norvegicus [13]): inactive; ED50 (Rattus norvegicus [14]): inactive; ED50 (Rattus norvegicus [10]): inactive; ED50 (Rattus norvegicus [12]): inactive
CCCN[C@@H]1CCc2c(O)cccc2[C@@H]1C	9	114	16	107	66	0.1	125	
CCN[C@@H]1CCc2c(OC)cccc2[C@@H]1C	5.3	108	4.8	69	36			Temperature (Rattus norvegicus [2]): 1.33 °C; Activity (Rattus norvegicus [3]): 60%
CCN[C@@H]1CCc2c(O)cccc2[C@@H]1C	15	83	6	95	64	-0.5	62	
CN[C@@H]1CCc2c(OC)cccc2[C@@H]1C	4.7	86	1.8	35	51		29	Activity (Rattus norvegicus [15]): 9%; Temperature (Rattus norvegicus [2]): -0.25 °C; Temperature (Rattus norvegicus [16]): 0.93 °C; Binding [17]: 20%
CCCCN(CCCC)[C@@H]1CCc2c(OC)cccc2[C@@H]1C				96		-0.27	96	ED50 (Rattus norvegicus [13]): inactive; Binding [9]: 115%; ED50 (Rattus norvegicus [14]): inactive
CCCN(CCC)[C@@H]1CCc2c(O)cccc2[C@@H]1C	110	110	9.4				102	Binding [18]: 61%; Binding [19]: 21%; Body temp change (Rattus norvegicus [20]): 1.7 °C; Body temp change (Rattus norvegicus [21]): 1.7 °C; ED50 (Rattus norvegicus [10]): inactive; Activity (Rattus norvegicus [11]): 6 counts/30 min; ED50 (Rattus norvegicus [12]): inactive
C[C@H]1c2cccc(O)c2CC[C@H]1N(C)C	5.5	76	3.4	11	39	1.48	1	
COc1cccc2c1CC[C@@H](N)[C@H]2C	4.4	136	4.2	88	83			Temperature (Rattus norvegicus [2]): -1.33 °C; Activity (Rattus norvegicus [3]): 62%
CN[C@@H]1CCc2c(O)cccc2[C@@H]1C	5.5	143	7.5	73	54			Temperature (Rattus norvegicus [2]): 0.15 °C; Activity (Rattus norvegicus [3]): 47%
CCCN(CCC)[C@@H]1CCc2c(OC)cccc2[C@H]1C								ED50 (Rattus norvegicus [22]): inactive; ED50 (Rattus norvegicus [13]): inactive; Activity (Rattus norvegicus [23]): 88%; ED50 (Rattus norvegicus [14]): inactive; ED50 (Rattus norvegicus [10]): inactive
CCCN(CCC)[C@H]1CCc2c(OC)cccc2[C@@H]1C							82	ED50 (Rattus norvegicus [13]): inactive; ED50 (Rattus norvegicus [14]): inactive; ED50 (Rattus norvegicus [10]): inactive; ED50 (Rattus norvegicus [12]): inactive
C[C@H]1c2cccc(O)c2CC[C@H]1N		94		86	98			Temperature (Rattus norvegicus [2]): -0.7 °C; ED50 (Rattus norvegicus [24]): inactive; Activity (Rattus norvegicus [3]): 97%; ED50 (Rattus norvegicus [14]): inactive
C[C@@H]1c2cccc(O)c2CC[C@@H]1N(C)C	8.5		8.5	34		0.88	15	ED50 (Rattus norvegicus [25]): 28 µmol/kg; ED50 (Rattus norvegicus [22]; sc): 25 µmol/kg; Activity (Rattus norvegicus [26]): 7 counts/30 min; Binding [27]: 22%; Body temp change (Rattus norvegicus [16]): 1.82 °C; Activity (Rattus norvegicus [28]): 4%; Binding [9]: 63%
CCCCN[C@@H]1CCc2c(O)cccc2[C@@H]1C		89		80		-0.93	76	ED50 (Rattus norvegicus [29]): Weak activity; ED50 (Rattus norvegicus [30]): Weak activity; Binding [9]: 46%
CCCN[C@H]1CCc2c(OC)cccc2[C@H]1C		113						ED50 (Rattus norvegicus [13]): inactive; Activity (Rattus norvegicus [3]): 119%; ED50 (Rattus norvegicus [31]): inactive; ED50 (Rattus norvegicus [14]): inactive; ED50 (Rattus norvegicus [10]): inactive; Activity (Rattus norvegicus [11]): 12 counts/30 min
CCN(CC)[C@H]1CCc2c(O)cccc2[C@H]1C				100		0.22	40	ED50 (Rattus norvegicus [25]): 1.4 µmol/kg; ED50 (Rattus norvegicus [22]; sc): 1.6 µmol/kg; Binding [9]: 70%; ED50 (Rattus norvegicus [32]): inactive; ED50 (Rattus norvegicus [33]): inactive; Activity (Rattus norvegicus [11]): 5 counts/30 min
CCCCN(CCCC)[C@@H]1CCc2c(O)cccc2[C@@H]1C				89		-0.43	82	ED50 (Rattus norvegicus [34]): Weak activity; Binding [9]: 96%; ED50 (Rattus norvegicus [35]): Weak activity
